The text below walks through data of ChEMBL document CHEMBL3875168, “Synthesis and apoptosis inducing studies of triazole linked 3-benzylidene isatin derivatives” (Eur J Med Chem, 2016).

pIC50: −log10 of the molar value.

One data set can be described thus: Cytotoxicity against human DU145 cells assessed as cell growth inhibition after 48 hrs by MTT assay. The class given is functional, cell-based. The following applies: DU-145, 48 h. The essentials: (§1)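 Cell lines (NCCS) grown in DMEM or RPMI with 10% FBS and antibiotic-antimycotic at 37 °C, 5% CO2, 90% humidity. Cells seeded at 3-5×10^3 per well, treated 48 h with serial dilutions in medium beside vehicle control. Medium replaced with MTT (0.5 mg/mL) for 4 h, absorbance read at 570 nm. IC50 taken from concentration-response curves; sunitinib served as reference.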
On the technique in general: Formazan colour is commonly taken as a measure of viable cells.
As a reminder, the pIC50 is the negative decadic logarithm of the IC50, by convention in mol/L. Consider `O=C1Nc2ccc(Cl)cc2/C1=C/c1cccc(OCc2cn(Cc3ccccc3)nn2)c1`, for which the pIC50 was 4.62.

Consider `Cc1ccc(C(C#Cc2ccccc2)c2ccc3c(c2)/C(=C\c2cccc(OCc4cn(Cc5ccccc5)nn4)c2)C(=O)N3)cc1` (centres undefined), for which the negative logarithm of the IC50 (pIC50) was 4.54.

In the case of `COc1ccc(Cc2ccc3c(c2)/C(=C/c2cccc(OCc4cn(Cc5ccccc5)nn4)c2)C(=O)N3)cc1`, the pIC50 is 5.17.

As to `CC(=O)c1ccc2c(c1)/C(=C/c1cccc(OCc3cn(Cc4ccccc4)nn3)c1)C(=O)N2`, the pIC50 was below 4.30.

As for `O=C1Nc2ccc(Br)cc2/C1=C/c1cccc(OCc2cn(Cc3ccccc3)nn2)c1`, the negative-log IC50 (pIC50) is 4.45.

Regarding `O=C1Nc2cc(Cl)ccc2/C1=C\c1cccc(OCc2cn(Cc3ccccc3)nn2)c1`, the pIC50 is 4.70.

Take `O=Cc1cccc(OCc2cn(Cc3ccccc3)nn2)c1`: the pIC50 was below 4.30.

Take `CCN(CC)CCNC(=O)c1c(C)[nH]c(/C=C2\C(=O)Nc3ccc(F)cc32)c1C` [SUNITINIB]: the pIC50 was 4.79.

Turning to `COc1ccc(Cc2ccc3c(c2)/C(=C\c2cccc(OCc4cn(Cc5ccccc5)nn4)c2)C(=O)N3)cc1`, the negative logarithm of the IC50 (pIC50) was below 4.30.

With `CC(=O)c1ccc2c(c1)/C(=C\c1cccc(OCc3cn(Cc4ccccc4)nn3)c1)C(=O)N2`, the pIC50 is below 4.30.

A further data set in a line: Cytotoxicity against human PC3 cells assessed as cell growth inhibition after 48 hrs by MTT assay. In kind it is functional, cell-based. To be noted: PC-3, 48 h. An outline of the steps: as §1
In the case of `O=C1Nc2ccc(Cl)cc2/C1=C/c1cccc(OCc2cn(Cc3ccccc3)nn2)c1`, the pIC50 was below 4.30.

For the compound `Cc1ccc(C(C#Cc2ccccc2)c2ccc3c(c2)/C(=C\c2cccc(OCc4cn(Cc5ccccc5)nn4)c2)C(=O)N3)cc1` (centres undefined), the pIC50 is below 4.30.

Take `COc1ccc(Cc2ccc3c(c2)/C(=C/c2cccc(OCc4cn(Cc5ccccc5)nn4)c2)C(=O)N3)cc1`: the negative-log IC50 (pIC50) is below 4.30.

With `CC(=O)c1ccc2c(c1)/C(=C/c1cccc(OCc3cn(Cc4ccccc4)nn3)c1)C(=O)N2`, the pIC50 is below 4.30.

`O=C1Nc2ccc(Br)cc2/C1=C/c1cccc(OCc2cn(Cc3ccccc3)nn2)c1`: the pIC50 was below 4.30.

For `O=C1Nc2cc(Cl)ccc2/C1=C\c1cccc(OCc2cn(Cc3ccccc3)nn2)c1`, the pIC50 was below 4.30.

As for `O=Cc1cccc(OCc2cn(Cc3ccccc3)nn2)c1`, the pIC50 was below 4.30.

Turning to `CCN(CC)CCNC(=O)c1c(C)[nH]c(/C=C2\C(=O)Nc3ccc(F)cc32)c1C` [SUNITINIB], the pIC50 is 4.90.

Turning to `COc1ccc(Cc2ccc3c(c2)/C(=C\c2cccc(OCc4cn(Cc5ccccc5)nn4)c2)C(=O)N3)cc1`, the pIC50 is 4.49.

On to `CC(=O)c1ccc2c(c1)/C(=C\c1cccc(OCc3cn(Cc4ccccc4)nn3)c1)C(=O)N2`, for which the pIC50 is below 4.30.

A further data set is described as follows: Cytotoxicity against human MDA-MB-231 cells assessed as cell growth inhibition after 48 hrs by MTT assay. The class given is functional, cell-based. The following applies: MDA-MB-231, 48 h. The essentials: as §1
As to `COc1ccc(Cc2ccc3c(c2)/C(=C/c2cccc(OCc4cn(Cc5ccccc5)nn4)c2)C(=O)N3)cc1`, the pIC50 is 4.69.

On to `CC(=O)c1ccc2c(c1)/C(=C/c1cccc(OCc3cn(Cc4ccccc4)nn3)c1)C(=O)N2`, for which the pIC50 is below 4.30.

With `O=C1Nc2ccc(Br)cc2/C1=C/c1cccc(OCc2cn(Cc3ccccc3)nn2)c1`, the pIC50 is below 4.30.

With `O=C1Nc2cc(Cl)ccc2/C1=C\c1cccc(OCc2cn(Cc3ccccc3)nn2)c1`, the pIC50 is below 4.30.

With `O=Cc1cccc(OCc2cn(Cc3ccccc3)nn2)c1`, the pIC50 was below 4.30.

Take `CCN(CC)CCNC(=O)c1c(C)[nH]c(/C=C2\C(=O)Nc3ccc(F)cc32)c1C` [SUNITINIB]: the pIC50 is 5.13.

In the case of `COc1ccc(Cc2ccc3c(c2)/C(=C\c2cccc(OCc4cn(Cc5ccccc5)nn4)c2)C(=O)N3)cc1`, the pIC50 was below 4.30.

In the case of `CC(=O)c1ccc2c(c1)/C(=C\c1cccc(OCc3cn(Cc4ccccc4)nn3)c1)C(=O)N2`, the pIC50 is below 4.30.

Another data set is described as follows: Cytotoxicity against human BT549 cells assessed as cell growth inhibition after 48 hrs by MTT assay. The class given is functional, cell-based. The following applies: BT-549, 48 h. An outline of the steps: as §1
For the compound `Cc1ccc(C(C#Cc2ccccc2)c2ccc3c(c2)/C(=C\c2cccc(OCc4cn(Cc5ccccc5)nn4)c2)C(=O)N3)cc1` (centres undefined), the negative logarithm of the IC50 (pIC50) was below 4.30.

For `COc1ccc(Cc2ccc3c(c2)/C(=C/c2cccc(OCc4cn(Cc5ccccc5)nn4)c2)C(=O)N3)cc1`, the pIC50 is 4.44.

Regarding `CC(=O)c1ccc2c(c1)/C(=C/c1cccc(OCc3cn(Cc4ccccc4)nn3)c1)C(=O)N2`, the pIC50 was below 4.30.

Turning to `O=C1Nc2ccc(Br)cc2/C1=C/c1cccc(OCc2cn(Cc3ccccc3)nn2)c1`, the pIC50 is below 4.30.

Take `O=C1Nc2cc(Cl)ccc2/C1=C\c1cccc(OCc2cn(Cc3ccccc3)nn2)c1`: the pIC50 is below 4.30.

Take `O=Cc1cccc(OCc2cn(Cc3ccccc3)nn2)c1`: the pIC50 was below 4.30.

For the compound `COc1ccc(Cc2ccc3c(c2)/C(=C\c2cccc(OCc4cn(Cc5ccccc5)nn4)c2)C(=O)N3)cc1`, the pIC50 was below 4.30.

Turning to `CC(=O)c1ccc2c(c1)/C(=C\c1cccc(OCc3cn(Cc4ccccc4)nn3)c1)C(=O)N2`, the pIC50 was below 4.30.

The next data set in a line: Cytotoxicity against human A549 cells assessed as cell growth inhibition after 48 hrs by MTT assay. The following applies: A549, 48 h. The class given is functional, cell-based. The essentials:
as §1
Take `O=C1Nc2ccc(Cl)cc2/C1=C/c1cccc(OCc2cn(Cc3ccccc3)nn2)c1`: the negative logarithm of the IC50 (pIC50) was below 4.30.

On to `Cc1ccc(C(C#Cc2ccccc2)c2ccc3c(c2)/C(=C\c2cccc(OCc4cn(Cc5ccccc5)nn4)c2)C(=O)N3)cc1` (centres undefined), for which the pIC50 was 4.44.

Regarding `COc1ccc(Cc2ccc3c(c2)/C(=C/c2cccc(OCc4cn(Cc5ccccc5)nn4)c2)C(=O)N3)cc1`, the pIC50 was 4.52.

With `CC(=O)c1ccc2c(c1)/C(=C/c1cccc(OCc3cn(Cc4ccccc4)nn3)c1)C(=O)N2`, the pIC50 was 4.44.

As for `O=C1Nc2ccc(Br)cc2/C1=C/c1cccc(OCc2cn(Cc3ccccc3)nn2)c1`, the pIC50 was below 4.30.

For the compound `O=C1Nc2cc(Cl)ccc2/C1=C\c1cccc(OCc2cn(Cc3ccccc3)nn2)c1`, the pIC50 is below 4.30.

Turning to `O=Cc1cccc(OCc2cn(Cc3ccccc3)nn2)c1`, the pIC50 was below 4.30.

As for `COc1ccc(Cc2ccc3c(c2)/C(=C\c2cccc(OCc4cn(Cc5ccccc5)nn4)c2)C(=O)N3)cc1`, the negative logarithm of the IC50 (pIC50) is below 4.30.

As to `CC(=O)c1ccc2c(c1)/C(=C\c1cccc(OCc3cn(Cc4ccccc4)nn3)c1)C(=O)N2`, the pIC50 is below 4.30.

Another data set in a line: Cytotoxicity against human HeLa cells assessed as cell growth inhibition after 48 hrs by MTT assay. The class given is functional, cell-based.
Conditions: not given
The essentials: as §1
As for `Cc1ccc(C(C#Cc2ccccc2)c2ccc3c(c2)/C(=C\c2cccc(OCc4cn(Cc5ccccc5)nn4)c2)C(=O)N3)cc1` (centres undefined), the pIC50 was 4.48.

In the case of `COc1ccc(Cc2ccc3c(c2)/C(=C/c2cccc(OCc4cn(Cc5ccccc5)nn4)c2)C(=O)N3)cc1`, the pIC50 is 5.11.

In the case of `CC(=O)c1ccc2c(c1)/C(=C/c1cccc(OCc3cn(Cc4ccccc4)nn3)c1)C(=O)N2`, the pIC50 is below 4.30.

As to `O=C1Nc2ccc(Br)cc2/C1=C/c1cccc(OCc2cn(Cc3ccccc3)nn2)c1`, the pIC50 was below 4.30.

As for `O=C1Nc2cc(Cl)ccc2/C1=C\c1cccc(OCc2cn(Cc3ccccc3)nn2)c1`, the pIC50 is below 4.30.

In the case of `O=Cc1cccc(OCc2cn(Cc3ccccc3)nn2)c1`, the pIC50 was below 4.30.

Turning to `CCN(CC)CCNC(=O)c1c(C)[nH]c(/C=C2\C(=O)Nc3ccc(F)cc32)c1C` [SUNITINIB], the pIC50 is 4.98.

For the compound `CC(=O)c1ccc2c(c1)/C(=C\c1cccc(OCc3cn(Cc4ccccc4)nn3)c1)C(=O)N2`, the pIC50 was below 4.30.

Another data set can be described thus: Cytotoxicity against human RWPE1 cells assessed as cell growth inhibition after 48 hrs by MTT assay. The class given is toxicity, cell-based, RWPE-1.
Conditions: not given
As a reminder, the IC50 is the midpoint of a concentration-inhibition curve. Take `CCN(CC)CCNC(=O)c1c(C)[nH]c(/C=C2\C(=O)Nc3ccc(F)cc32)c1C` [SUNITINIB]: the IC50 at 48 h stood at 25.2 µM.
